The list is not random: actives were taken first. Their share in the collection is about 1.9%.
CHRM5 antagonist = blocks acetylcholine activation of human M5 receptor; CHO-hM5 cells, Fluo-8 calcium fluorescence, ACh EC80; inhibition, % at 3 µM; AID 624040; hit rate 0.59% among 360,000;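 active = inhibition above a per-plate cutoff, the mean of that plate's test compounds plus 3 SD, cut at about 27% in these data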
M4 PAM = positive allosteric modulators of human muscarinic M4 receptor; activation, % at 3 µM; CHO-K1 hM4/Gqi5, Fluo-8 calcium fluorescence, ACh EC20; 0% = ACh EC20, 100% = maximal ACh; hit rate 0.4% among 360,000; P08173;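 active = activation above its plate's cutoff, the mean activation of sample wells plus 3 SD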
Target sequence (P08173 whole entry, looked up): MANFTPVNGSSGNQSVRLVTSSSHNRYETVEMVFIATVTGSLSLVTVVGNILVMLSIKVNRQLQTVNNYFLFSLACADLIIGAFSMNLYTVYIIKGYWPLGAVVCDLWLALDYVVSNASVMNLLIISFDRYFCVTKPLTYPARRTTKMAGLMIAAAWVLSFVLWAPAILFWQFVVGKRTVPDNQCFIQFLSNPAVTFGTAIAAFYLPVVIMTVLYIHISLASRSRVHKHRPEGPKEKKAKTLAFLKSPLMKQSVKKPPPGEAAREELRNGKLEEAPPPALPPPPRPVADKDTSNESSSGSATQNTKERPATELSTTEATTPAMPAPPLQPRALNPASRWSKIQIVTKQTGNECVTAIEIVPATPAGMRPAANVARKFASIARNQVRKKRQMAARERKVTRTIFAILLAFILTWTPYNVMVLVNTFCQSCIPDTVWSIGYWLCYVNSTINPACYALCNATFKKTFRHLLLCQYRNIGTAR
M5 ag = CHRM5 agonism in calcium assay | P08912 | CHO-K1 hM5 cells, Fluo-8 calcium fluorescence; 0% DMSO wells, 100% maximal acetylcholine response | activation, % at 3 µM | hit rate 0.19% among 360,000;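 active = activation above the run's mean over test compounds plus 3 SD, cut at about 23% in these data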;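 also: signal is peak over basal fluorescence ratio across the kinetic read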
CHRM5 PAM = potentiates acetylcholine response at human M5 receptor | activation, % at 3 µM | hit rate 0.3% among 360,000 | CHO-K1 hM5, Fluo-8 calcium, ACh EC20 PAM; 0% = ACh EC20, 100% = ACh EC100 | AID 624038 | P08912;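 active = activation above the run cutoff, the mean activation of all test compounds plus 3 SD, cut at about 18% in these data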
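System: CHO-K1 hM5 cells. Reagent: acetylcholine, EC20 level. Compound dosing: single dose, 3 µM nominal final test concentration. Timing: Post-acetylcholine fluorescence recording 140 s. Detection: Fluo-8 calcium fluorescence. Read-out: % activation, ACh-normalized. Benchmarks: ACh EC20 and EC100 wells. Repeats: singlicate, one well per test compound.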
CHRM4 agonist = agonists of human muscarinic M4 receptor (CHRM4) | activation, % at 3 µM | AID 624127 | P08173 | hit rate 0.14% among 360,000 | CHO-K1 hM4/Gqi5, Fluo-8 calcium fluorescence; vehicle 0%, full acetylcholine response 100%;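 active = activation above the run mean over all test wells plus 3 SD, cut at about 32% in these data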;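 also: peak over basal fluorescence ratio per well then scaled between controls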
M4 antag = CHRM4 antagonism in calcium assay; P08173; CHO-hM4 cells, ACh EC80, Fluo-8 calcium fluorescence; inhibition, % at 3 µM; hit rate 0.73% among 360,000; AID 624125;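 active = inhibition above its plate's cutoff, the mean inhibition of sample wells plus 3 SD, cut at about 27% in these data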
Each line names hits and unclear results; the compound was inactive in the other large screens.

O=C(NCc1ccc(F)cc1)C1C2C=CC3(CN(Cc4cccnc4)C(=O)C13)O2 (centres undefined)	M4 PAM 27.9
c1ccc(CNc2ncnc3scc(-c4cccs4)c23)nc1	CHRM5 antagonist 28
O=C1NC[C@@H](CCCCN2C[C@H](Cc3ccc(O)cc3)N(CC3CCCCC3)C(=O)C2=O)N(Cc2ccccc2)C1=O	CHRM4 agonist 37
CC(=O)N(C1=C(Cl)C(=O)c2ccccc2C1=O)C1CCCCC1	M4 antag 44
CCN1C(=NCc2ccco2)N[C@@H](c2cccc(C(F)(F)F)c2)C(C(=O)OC)=C1C	M4 antag 27
Cc1ccc(-n2c(-c3ccc(Cl)cc3)n[nH]c2=S)c(C)c1	CHRM5 antagonist 30.4, M4 PAM 22.6
Cc1cc(C)nc(/N=C(\N)Nc2cccc(OCc3ccccc3)c2)n1	CHRM5 antagonist 29, M5 ag 39, CHRM4 agonist 81, M4 antag 68
CC(=O)c1ccc(NC(=O)CSc2nnc(NC(=O)c3ccco3)s2)cc1	M4 PAM 21
CCCCOc1cccc(C2C(C(=O)c3cccs3)=C(O)C(=O)N2Cc2cccnc2)c1 (centres undefined)	none
COc1ccc(CNS(=O)(=O)c2ccc3c(c2)N(C)CCO3)cc1	CHRM5 antagonist 29
COC(=O)c1cc(NC(=S)NCc2ccc(Cl)cc2)cc(C(=O)OC)c1	CHRM5 antagonist 29.0
COc1cc(OC)cc(-c2c(-c3cccs3)c3cc(-c4cnc(OC)nc4)ccc3n2C)c1	none
Nc1ccc(-c2nc3ccc(N)cc3[nH]2)cc1	none
COC(=O)c1cc(S(=O)(=O)Nc2ccc(C)cn2)c[nH]1	CHRM5 antagonist 27
N#Cc1ccccc1/C=C/C(=O)N1CCOCC1	M5 ag 34
COc1ccc(CNC(=O)[C@@H](NC(=O)C2CCN(S(=O)(=O)c3ccc(C)cc3)CC2)C(C)C)cc1OC	none
Cc1cc(C)c(C#N)c(SCC(=O)c2ccccc2)n1	M4 PAM 26
O=C(COC(=O)c1cc(S(=O)(=O)N2CCOCC2)ccc1F)NCCc1ccc(F)cc1	none
CCc1cccc2c1Sc1ccccc1CC2N1CCNCC1 (centres undefined)	none
COCCCNC(=O)c1ccc2nc(Cc3ccc(OC)cc3)oc2c1	M4 antag 37
S=C(c1ccccc1)N1CCCc2ccccc21	M4 PAM 38
Cc1c(Cc2ccccc2)c(=O)oc2cc(OCC(=O)N3CCC(C(=O)O)CC3)ccc12	none
C/C(=N/OC(=O)c1c(-c2ccccc2Cl)noc1C)c1cnccn1	M4 antag 33.9
CN(c1ccccc1)S(=O)(=O)c1cccc(NC(=O)CSc2nncs2)c1	M4 antag 27
c1ccc(Nc2nc(N3CCNCC3)nc(N3CCOCC3)n2)cc1	none
Cc1ccccc1C(=O)N1CCC(C(=O)NN2C(=O)NC3(CCC(C)CC3)C2=O)CC1 (centres undefined)	none
O=C(CCl)N1N=C(c2ccco2)CC1c1ccco1 (centres undefined)	CHRM5 PAM 28
COc1cc(/C=N\NC(=O)CC(=O)NCCc2ccccc2)ccc1O	none
CCc1ccc(N=Nc2ccc(O)c3[nH]cnc23)cc1	CHRM5 antagonist 46, M5 ag 30, CHRM4 agonist 48, M4 antag 28
CCCC(CCC(=O)NC1CCCCC1)C(=O)O (centres undefined)	none
CCCCn1c(-c2ccc([N+](=O)[O-])cc2)n[nH]c1=S	CHRM5 antagonist 46.0, M4 antag 95.4
Cc1ccc(S(=O)(=O)NCCCNS(=O)(=O)c2ccccc2Br)cc1	none
CC(NCCC(c1ccccc1)c1ccccc1)c1ccccc1 (centres undefined)	M4 antag 45
Cc1cc2c(cc1S(=O)(=O)NCc1ccccc1)OCC(=O)N2	none
O=C(Nc1ccc(S(=O)(=O)Nc2ccccn2)cc1)C(F)(F)F	none
Brc1cccc(CN2CCN(c3ncccn3)CC2)c1	none
COC(=O)c1sccc1S(=O)(=O)Nc1ccc(C(O)(C(F)(F)F)C(F)(F)F)cc1	M5 ag 69, CHRM4 agonist 133, M4 antag 63
Cc1cccc(NC(=O)c2ccc(-n3cncn3)c([N+](=O)[O-])c2)c1	none
O=C(NC1CC2CCC(C1)N2Cc1ccccc1)c1ccccc1Br (centres undefined)	none
COc1cccc(NC(=O)Cn2nc(Cc3cccnc3)c3ccccc3c2=O)c1	M4 antag 59
COc1ccc(OC)c(NC(=O)c2nc(S(=O)(=O)Cc3ccccc3)ncc2Cl)c1	M4 antag 44
Cc1cccc(Nc2cc(=O)n(C)c(=O)n2C)c1	none
C1CCN(C2CCN(c3nc4nonc4nc3N3CCSCC3)CC2)C1	M4 antag 31.3
CCn1cnc2c1c(=O)[nH]c(=O)n2Cc1ccccc1	none
O=C(CNCC1(N2CCOCC2)CCCCC1)Nc1ccc(Cl)cc1	CHRM5 PAM 18.3
CN(C)CC/C=C1\c2ccccc2Sc2ccc(Cl)cc21	CHRM5 antagonist 100, M4 antag 98
COc1ccc(NC(=S)NCCN2CCOCC2)c(OC)c1	M4 PAM 16
Cc1ccccc1C(=O)NC1CCN(Cc2nnnn2C(C)(C)C)CC1	none
CCNC(=S)Nc1cccc(S(=O)(=O)Nc2ccccc2OC)c1	none
NC(c1ccccc1)c1csc(Nc2ccc(C(F)(F)F)cn2)n1 (centres undefined)	none
Cc1nn2c(SCC(=O)c3cccs3)cc(C(C)(C)C)nc2c1-c1ccccc1	none
COC1CCN(C(=O)c2ccc3oc(C(C)C)nc3c2)CC1	none
CC(C)CCC1CC(CSC(=N)N)OC1=O (centres undefined)	CHRM5 PAM 21.0
O=C(Nc1ccc(F)cc1)C(c1ccncc1)N1CCN(C(=O)c2ccco2)CC1 (centres undefined)	CHRM5 PAM 20
Cn1c(=O)c2[nH]c(-c3ccc(S(=O)(=O)O)cc3)nc2n(C)c1=O	M5 ag 67.9
Cn1c(CCC(=O)O)nc2cc(S(=O)(=O)N3CCCCC3)ccc21	none
Cn1c(CNC(=O)CNC(=O)Cc2ccc(Cl)cc2)cc(=O)n(C)c1=O	none
CCC(C)Sc1ccc(-c2nc3ccccn3c2NCc2ccccc2)cc1OC (centres undefined)	M4 antag 29
CN(C)CCCn1c(=O)n(Cc2ccco2)c(=O)c2c3c(sc21)CCCCC3	CHRM5 PAM 18
CNC(=S)N/N=C(\C)c1ccc(C)c(C)c1	M4 antag 27
O=C1c2[nH]c3ccccc3c2CC1N1C(=O)c2ccccc2C1=O (centres undefined)	none
CN1CCN(c2ncnc3c2ncn3[C@H]2CN(Cc3ccc(C(=O)O)cc3)C[C@@H](CO)O2)CC1	M4 PAM 18.3
Cn1nc(C(F)(F)F)c(/C=N/OC(=O)c2ccccc2)c1SCc1ccccc1Cl	M4 antag 30

Bioassay records from PubChem BioAssay.
